Measurements pooled from the literature.
Lines come from different studies, so protocols differ.
Target: Dual specificity protein kinase CLK4 (CLK4, Homo sapiens, UniProt Q9HAZ1)

O=c1[nH]c2ccccc2n1C1CCN(Cc2ccc(-c3[nH]c4cc5ncnc5cc4nc3-c3ccccc3)cc2)CC1  remaining signal (cell-free assay; 0.5 µM): 92.8%
Cn1cncc1[C@@](O)(COc1ccc(C#N)cc1-c1ccc(OC(F)(F)F)cc1)c1ccc(C#N)cc1  remaining binding (cell-free assay; competition with immobilised ligand; 1 µM): 96%
Nc1ncc(-c2nc(N3CCOCC3)nc(N3CCOCC3)n2)c(C(F)F)n1  remaining binding (binding; competition with immobilised ligand; 10 µM): 30%
COc1ncccc1-c1cnn2ccc(N3CCN(C(=O)OC(C)C)CC3)nc12  remaining binding (binding; competition with immobilised ligand; 1 µM): 98%
C#Cc1n[nH]c2c(-c3cn([C@@H](C)c4ccccn4)c(=O)[nH]c3=O)cc(F)cc12  inhibition (enzyme activity; inhibitor; 0.1 µM): 8.9%
CC(C)(C)c1cc(C=C(C#N)C#N)cc(Br)c1O  remaining activity (enzyme activity; inhibitor; 0.5 µM): 88.6%
COc1cc(Nc2ncc(F)c(Nc3ccc4c(n3)NC(=O)C(C)(C)O4)n2)cc(OC)c1OC  inhibition (binding; competition with immobilised ligand; 10 µM): 85%
C#Cc1n[nH]c2c(-c3cn([C@@H](C)c4ccccc4)c(=O)[nH]c3=O)cc(F)cc12  inhibition (enzyme activity; inhibitor; 0.1 µM): -0.9%
Cc1nn(C)cc1-c1nc2c(N3CCN(Cc4ccc(Cl)cc4)CC3)c(Cl)cnc2[nH]1  remaining binding (binding; competition with immobilised ligand; 1 µM): 100%
